{"source": "ChEMBL document CHEMBL3875225", "about": "“Design, synthesis and biological evaluation of 7-(aryl)-2,3-dihydro-[1,4]dioxino[2,3-g]quinoline derivatives as potential Hsp90 inhibitors and anticancer agents” (Bioorg Med Chem, 2017)", "key": {"[1]": {"assay": "Antiproliferative activity against human MCF7 cells after 48 hrs by MTT assay", "format": "functional, cell-based", "details": "for IC50: Homo sapiens, MCF7, 48 h", "outline": "(§1)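 5000 cells seeded per well in RPMI complete medium; next day medium replaced with medium containing a range of compound concentrations, with a no-drug control and 17-AAG as reference. After 48 h at 37 °C, 5% CO2, MTT (4 mg/mL solution) added for 3 h. Formazan dissolved in DMSO, absorbance read at 540 nm. Triplicate determinations; mean SD from dose-response curves of three independent experiments.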"}, "[2]": {"assay": "Antiproliferative activity against human A549 cells after 48 hrs by MTT assay", "format": "functional, cell-based", "details": "for IC50: Homo sapiens, A549, 48 h", "outline": "as §1"}, "[3]": {"target": "T1, Heat shock protein HSP90 (Homo sapiens) (UniProt P07900+P08238)", "assay": "Inhibition of HSP90 in human MCF7 cells assessed as induction of HSP70 protein expression at 50 uM after 24 hrs by Western blot method relative to control", "format": "cell-based", "outline": "(§2)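 MCF-7 cells seeded at 10⁶ per 25 cm² flask and treated 24 h with 50 µM compound; DMSO vehicle control, 0.5 μM 17-AAG reference. Lysis in Tris-HCl pH 7.4 buffer with protease/phosphatase inhibitors. 50 µg protein resolved on 10% SDS-PAGE, transferred to PVDF, blocked 2 h in 5% skim milk/TBST at 4 °C. Probed 2 h with rabbit anti-Her-2 and anti-Hsp-70 (1:3000); β-tubulin also blotted.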"}, "[4]": {"assay": "Effect on beta-tubulin protein expression in human MCF7 cells at 50 uM after 24 hrs by Western blot method", "format": "cell-based", "details": "mcf7, 24 h", "outline": "as §2"}, "[5]": {"target": "T1, Heat shock protein HSP90 (Homo sapiens)", "assay": "Inhibition of HSP90 in human MCF7 cells assessed as decrease in Her2 protein expression at 50 uM after 24 hrs by Western blot method relative to control", "format": "cell-based", "outline": "as §2"}, "[6]": {"assay": "Antiproliferative activity against human DU145 cells after 48 hrs by MTT assay", "format": "functional, cell-based, DU-145", "details": "for IC50: Homo sapiens, DU-145, 48 h", "outline": "as §1"}}, "note": "Active and inactive are the calls of the source. The calls are words filed in the database; no cut-off is given here.", "data": [{"smiles": "COc1ccc(-c2cc(CO)c3cc4c(cc3n2)OCCO4)cc1O", "values": [{"measurement": "IC50", "setting": "[1]", "result": 40, "unit": "µM"}, {"measurement": "IC50", "setting": "[2]", "result": 94.2, "unit": "µM"}, {"measurement": "inhibition", "setting": "[3]", "result": "Active"}, {"measurement": "Activity", "setting": "[4]", "result": "Non-Toxic"}, {"measurement": "inhibition", "setting": "[5]", "result": "> 50", "unit": "%"}, {"measurement": "IC50", "setting": "[6]", "result": 89.7, "unit": "µM"}]}, {"smiles": "COc1ccc(-c2cc(C(=O)O)c3cc4c(cc3n2)OCCO4)cc1O", "values": [{"measurement": "IC50", "setting": "[1]", "result": "> 100", "unit": "µM"}, {"measurement": "IC50", "setting": "[2]", "result": "> 100", "unit": "µM"}, {"measurement": "IC50", "setting": "[6]", "result": "> 100", "unit": "µM"}]}, {"smiles": "COc1ccc(-c2cc(C(=O)O)c3cc4c(cc3n2)OCCO4)cc1", "values": [{"measurement": "IC50", "setting": "[1]", "result": "> 100", "unit": "µM"}, {"measurement": "IC50", "setting": "[2]", "result": "> 100", "unit": "µM"}, {"measurement": "IC50", "setting": "[6]", "result": "> 100", "unit": "µM"}]}, {"smiles": "O=C(O)c1cc(-c2cccc(O)c2)nc2cc3c(cc12)OCCO3", "values": [{"measurement": "IC50", "setting": "[1]", "result": "> 100", "unit": "µM"}, {"measurement": "IC50", "setting": "[2]", "result": "> 100", "unit": "µM"}, {"measurement": "IC50", "setting": "[6]", "result": "> 100", "unit": "µM"}]}, {"smiles": "OCc1cc(-c2ccccc2)nc2cc3c(cc12)OCCO3", "values": [{"measurement": "IC50", "setting": "[1]", "result": 22.7, "unit": "µM"}, {"measurement": "IC50", "setting": "[2]", "result": "> 100", "unit": "µM"}, {"measurement": "inhibition", "setting": "[3]", "result": "Active"}, {"measurement": "Activity", "setting": "[4]", "result": "Non-Toxic"}, {"measurement": "inhibition", "setting": "[5]", "result": "> 50", "unit": "%"}, {"measurement": "IC50", "setting": "[6]", "result": 86.1, "unit": "µM"}]}, {"smiles": "COc1cc(-c2cc(CO)c3cc4c(cc3n2)OCCO4)cc(OC)c1OC", "values": [{"measurement": "IC50", "setting": "[1]", "result": 4.53, "unit": "µM"}, {"measurement": "IC50", "setting": "[2]", "result": 46.9, "unit": "µM"}, {"measurement": "inhibition", "setting": "[3]", "result": "Active"}, {"measurement": "Activity", "setting": "[4]", "result": "Non-Toxic"}, {"measurement": "inhibition", "setting": "[5]", "result": "> 50", "unit": "%"}, {"measurement": "IC50", "setting": "[6]", "result": 64.2, "unit": "µM"}]}, {"smiles": "Cc1ccc(-c2cc(C(=O)O)c3cc4c(cc3n2)OCCO4)cc1", "values": [{"measurement": "IC50", "setting": "[1]", "result": "> 100", "unit": "µM"}, {"measurement": "IC50", "setting": "[2]", "result": "> 100", "unit": "µM"}, {"measurement": "IC50", "setting": "[6]", "result": "> 100", "unit": "µM"}]}, {"smiles": "COc1ccc(/C=N/c2ccc3c(c2)OCCO3)cc1OC", "values": [{"measurement": "Activity", "setting": "[1]", "result": ">100", "unit": "µM"}, {"measurement": "Activity", "setting": "[2]", "result": ">100", "unit": "µM"}, {"measurement": "Activity", "setting": "[6]", "result": ">100", "unit": "µM"}]}, {"smiles": "CC(=O)Nc1ccc(-c2cc(C(=O)O)c3cc4c(cc3n2)OCCO4)cc1", "values": [{"measurement": "IC50", "setting": "[1]", "result": "> 100", "unit": "µM"}, {"measurement": "IC50", "setting": "[2]", "result": "> 100", "unit": "µM"}, {"measurement": "IC50", "setting": "[6]", "result": "> 100", "unit": "µM"}]}, {"smiles": "COc1cc(/C=N/c2ccc3c(c2)OCCO3)ccc1O", "values": [{"measurement": "Activity", "setting": "[1]", "result": ">100", "unit": "µM"}, {"measurement": "Activity", "setting": "[2]", "result": ">100", "unit": "µM"}, {"measurement": "Activity", "setting": "[6]", "result": ">100", "unit": "µM"}]}, {"smiles": "O=C(O)c1cc(-c2ccc(O)cc2)nc2cc3c(cc12)OCCO3", "values": [{"measurement": "IC50", "setting": "[1]", "result": "> 100", "unit": "µM"}, {"measurement": "IC50", "setting": "[2]", "result": "> 100", "unit": "µM"}, {"measurement": "IC50", "setting": "[6]", "result": "> 100", "unit": "µM"}]}, {"smiles": "COc1cc(-c2cc(CO)c3cc4c(cc3n2)OCCO4)ccc1O", "values": [{"measurement": "IC50", "setting": "[1]", "result": 25.7, "unit": "µM"}, {"measurement": "IC50", "setting": "[2]", "result": 87.8, "unit": "µM"}, {"measurement": "inhibition", "setting": "[3]", "result": "Active"}, {"measurement": "Activity", "setting": "[4]", "result": "Non-Toxic"}, {"measurement": "inhibition", "setting": "[5]", "result": "> 50", "unit": "%"}, {"measurement": "IC50", "setting": "[6]", "result": 86.8, "unit": "µM"}]}, {"smiles": "COc1ccc(-c2cc(CO)c3cc4c(cc3n2)OCCO4)cc1OC", "values": [{"measurement": "IC50", "setting": "[1]", "result": 6.7, "unit": "µM"}, {"measurement": "IC50", "setting": "[2]", "result": 82.1, "unit": "µM"}, {"measurement": "inhibition", "setting": "[3]", "result": "Active"}, {"measurement": "Activity", "setting": "[4]", "result": "Non-Toxic"}, {"measurement": "inhibition", "setting": "[5]", "result": "> 50", "unit": "%"}, {"measurement": "IC50", "setting": "[6]", "result": 11.5, "unit": "µM"}]}, {"smiles": "COc1cc(-c2cc(C(=O)O)c3cc4c(cc3n2)OCCO4)ccc1O", "values": [{"measurement": "IC50", "setting": "[1]", "result": "> 100", "unit": "µM"}, {"measurement": "IC50", "setting": "[2]", "result": "> 100", "unit": "µM"}, {"measurement": "IC50", "setting": "[6]", "result": "> 100", "unit": "µM"}]}, {"smiles": "COc1cc(/C=N/c2ccc3c(c2)OCCO3)cc(OC)c1OC", "values": [{"measurement": "Activity", "setting": "[1]", "result": ">100", "unit": "µM"}, {"measurement": "Activity", "setting": "[2]", "result": ">100", "unit": "µM"}, {"measurement": "Activity", "setting": "[6]", "result": ">100", "unit": "µM"}]}, {"smiles": "O=C(O)c1cc(-c2ccccc2)nc2cc3c(cc12)OCCO3", "values": [{"measurement": "IC50", "setting": "[1]", "result": "> 100", "unit": "µM"}, {"measurement": "IC50", "setting": "[2]", "result": "> 100", "unit": "µM"}, {"measurement": "IC50", "setting": "[6]", "result": "> 100", "unit": "µM"}]}, {"smiles": "Oc1ccc(/C=N/c2ccc3c(c2)OCCO3)cc1", "values": [{"measurement": "Activity", "setting": "[1]", "result": ">100", "unit": "µM"}, {"measurement": "Activity", "setting": "[2]", "result": ">100", "unit": "µM"}, {"measurement": "Activity", "setting": "[6]", "result": ">100", "unit": "µM"}]}, {"smiles": "COc1cc(-c2cc(C(=O)O)c3cc4c(cc3n2)OCCO4)cc(OC)c1OC", "values": [{"measurement": "IC50", "setting": "[1]", "result": "> 100", "unit": "µM"}, {"measurement": "IC50", "setting": "[2]", "result": "> 100", "unit": "µM"}, {"measurement": "IC50", "setting": "[6]", "result": "> 100", "unit": "µM"}]}, {"smiles": "COc1ccc(-c2cc(CO)c3cc4c(cc3n2)OCCO4)cc1", "values": [{"measurement": "IC50", "setting": "[1]", "result": 24, "unit": "µM"}, {"measurement": "IC50", "setting": "[2]", "result": "> 100", "unit": "µM"}, {"measurement": "inhibition", "setting": "[3]", "result": "Active"}, {"measurement": "Activity", "setting": "[4]", "result": "Non-Toxic"}, {"measurement": "inhibition", "setting": "[5]", "result": "> 50", "unit": "%"}, {"measurement": "IC50", "setting": "[6]", "result": 21.4, "unit": "µM"}]}, {"smiles": "C=CCNC1=C2C[C@@H](C)C[C@H](OC)[C@H](O)[C@@H](C)/C=C(\\C)[C@H](OC(N)=O)[C@@H](OC)/C=C\\C=C(/C)C(=O)NC(=CC1=O)C2=O", "note": "[TANESPIMYCIN]", "values": [{"measurement": "IC50", "setting": "[1]", "result": 0.192, "unit": "µM"}, {"measurement": "IC50", "setting": "[2]", "result": 0.286, "unit": "µM"}, {"measurement": "IC50", "setting": "[6]", "result": 0.282, "unit": "µM"}]}, {"smiles": "COc1ccc(-c2cc(C(=O)O)c3cc4c(cc3n2)OCCO4)cc1OC", "values": [{"measurement": "IC50", "setting": "[1]", "result": "> 100", "unit": "µM"}, {"measurement": "IC50", "setting": "[2]", "result": "> 100", "unit": "µM"}, {"measurement": "IC50", "setting": "[6]", "result": "> 100", "unit": "µM"}]}]}
